An excerpt weighted towards active compounds, which were near 3% of everything screened.
TRPC4 potent: positive allosteric modulators of TRPC4, primary screen, cell-based, mouse TRPC4beta, HEK293 mu-opioid, Fluo-4 calcium. actives 0.42% (n = 310,000). DAMGO EC20, Fluo-4 Ca2+ flux; hits give high values. B-score at 10 µM. AID 2227, 2009;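 active means B-score of calcium response area above 5 SD of library B-scores, with initial fluorescence ratio within 5 SD of library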;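 further: B-score of integrated fluorescence ratio over time as area under calcium response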
Kir21 block: inhibitors of mouse Kir2.1 inward-rectifier potassium channel; Inward rectifier potassium channel 2 (Mus musculus), P35561; HEK293-Kir2.1, FluxOR thallium flux fluorescence; hits give low values; B-score at 10 µM; actives 0.85% (n = 310,000); AID 1672, 2009;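 active means fluorescence ratio B-score at or below minus 3 SD of library scores, with starting-brightness B-score within 2 SD, cut at about -4.2 in these data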;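 further: channel flux triggered by added potassium and thallium sulfate stimulus; B-score of peak minus minimum fluorescence over baseline after thallium stimulus; more negative B-score means stronger Kir2.1 block with less thallium influx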
Target sequence (P35561 whole entry, looked up): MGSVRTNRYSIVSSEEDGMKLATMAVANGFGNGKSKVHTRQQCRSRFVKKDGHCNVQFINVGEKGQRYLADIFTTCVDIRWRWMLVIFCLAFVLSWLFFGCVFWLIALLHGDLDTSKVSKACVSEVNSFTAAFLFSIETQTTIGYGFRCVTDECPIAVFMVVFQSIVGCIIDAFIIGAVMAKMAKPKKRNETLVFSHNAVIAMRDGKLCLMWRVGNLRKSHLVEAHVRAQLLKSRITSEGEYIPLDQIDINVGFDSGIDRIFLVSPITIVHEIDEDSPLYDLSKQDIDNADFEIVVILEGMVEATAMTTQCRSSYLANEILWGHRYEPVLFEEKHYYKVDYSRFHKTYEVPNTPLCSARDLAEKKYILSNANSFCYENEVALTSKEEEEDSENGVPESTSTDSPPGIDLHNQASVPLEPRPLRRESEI
TRPC6 activator: mouse TRPC6 channel activators, primary screen, cell-based, HEK293, membrane potential dye; actives 0.13% (n = 310,000); HEK293-TRPC6 membrane potential dye fluorescence; hits give high values; B-score at 10 µM; Short transient receptor potential channel 6 (Mus musculus), Q61143;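 active means B-score of the integrated fluorescence ratio above library mean plus 3 SD, and starting fluorescence ratio within library mean plus 5 SD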;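 further: higher score means more depolarization so channel activation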
TRPC4 act: activators of mouse TRPC4 channel, primary screen, Fluo4 calcium, HEK293 TRPC4beta/mu-opioid cells; Fluo4 calcium fluorescence; hits give high values; B-score at 10 µM; actives 0.49% (n = 310,000); AID 2237, 2010;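 active means B-score above 5 SD of library B-scores, and initial fluorescence ratio not above library mean plus 5 SD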;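 further: positive B-score marks a calcium rise read as TRPC4 activation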
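Technique: kinetic Fluo4 calcium fluorescence; Test system: TRPC4beta and mu-opioid receptor HEK293 stable cells; Measure: B-scored integrated calcium fluorescence ratio; Benchmarks: low control buffer alone, high control maximal DAMGO; Schedule: 45 min room-temperature Fluo4 loading, 110 s read.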
TRPC6 inh: mouse TRPC6 channel inhibitors, primary screen, cell-based, HEK293, membrane potential dye; ACh-evoked depolarization; hits give low values; B-score at 10 µM; actives 1.1% (n = 310,000);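 active means B-score under library mean minus 3 SD, initial fluorescence not abnormally high, positive integrated signal ratio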;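 further: B-score derived from integrated fluorescence ratio over the kinetic read; more negative B-score means stronger inhibition of depolarization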
TRPC4 block: inhibitors of mouse TRPC4 channel, primary screen, Fluo4 calcium, HEK293 TRPC4beta/mu-opioid cells | Short transient receptor potential channel 4 (Mus musculus), Q9QUQ5 | DAMGO-evoked Fluo4 calcium flux; hits give low values | B-score at 10 µM | actives 0.39% (n = 300,000) | AID 2247, 2010;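 active means B-score over 3 SD under the library average, no early fluorescence shift, positive overall ratio signal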
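Assay system – HEK293 line stably carrying TRPC4beta and mu-opioid receptor · Doses – single dose · Detection – Fluo4 calcium-dye fluorescence, kinetic read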
Active calls of the source: *; i = inactive.

SMILES	TRPC4 potent	Kir21 block	TRPC6 activator	TRPC4 act	TRPC6 inh	TRPC4 block
CN1C2C=C(N(CCc3ccccc3)C(=O)c3ccc(Cl)cc3)CC1CC2 (stereo unspecified)	i	-1.6	i	99*	i	i
Cc1ccc2[nH]c(C)c(/C=C/c3cc[n+](C)cc3)c2c1	i	-12	i	i	i	i
COc1ccccc1N1CCN(C(=O)c2cc(-c3ccccc3)on2)CC1	i	0.16	i	i	i	i
CCCN(Cc1ccco1)S(=O)(=O)c1ccc(OC)c(OC)c1	i	-4.9*	i	i	i	i
Cc1ccc(NC(=S)N(CCCN(C)C)Cc2cc3cc4c(cc3[nH]c2=O)OCO4)c(C)c1	i	-0.01	i	i	i	-6*
Cc1cccc(Cc2c(C)nc3c(C(=O)NCc4ccco4)cnn3c2C)c1	97*	-0.14	i	i	i	i
CN(C)CCCOC(=O)c1ccc(Cl)cc1Cl	27*	1.1	i	i	i	i
CCN(CCC(=O)Nc1ccc(Br)c(C)c1)Cc1ccccc1	i	-5.7*	i	i	i	i
CCOc1ccc(-c2c(C(=O)N/N=C/c3ccc(OC(C)C)cc3)nnn2-c2nonc2N)cc1	i	-0.23	i	i	i	i
CC(C)c1ccc(OCC(O)CNC(C)c2ccccc2)cc1 (stereo unspecified)	i	-6*	i	i	i	i
CCn1cc(CN2CCCC(CO)(Cc3ccc(F)cc3)C2)c2ccccc21 (stereo unspecified)	i	-5.2*	i	i	i	i
CCOc1cc(CNCCO)cc(Br)c1OCc1ccc(Cl)cc1	i	-18*	i	i	i	i
COc1ccccc1N1CCN(Cc2ccco2)CC1	i	-1.3	i	i	i	i
CCC(=O)N1CCN(CCN=CC2=C(O)CC(C)(C)CC2=O)CC1	i	-0.03	i	i	i	i
CCN1CCN(c2cc(C(C)C)nc3c(-c4ccccc4)c(C)nn23)CC1	i	-8.1*	i	i	i	i
COCCCNC(=O)c1cc2c(-c3cccc(OC)c3)nn(C)c2s1	i	0.07	i	i	i	i
COC(=O)c1sc(N)c(C(=O)OC)c1COC(=O)C12CC3CC(CC(O)(C3)C1)C2	i	-0.03	i	i	i	i
Cc1ccnc(NC(=S)N2CCN(c3cccc(C(F)(F)F)c3)CC2)c1	i	-0.43	i	i	i	i
CCOc1cc(/C=N/NC(=O)C(=O)NCc2ccc3c(c2)OCO3)ccc1OCC(=O)N1CCOCC1	i	1.3	i	i	i	i
Cc1ccc(NS(=O)(=O)c2c(C(=O)N3CCCCCC3)c(C)n(C)c2C)cc1C	i	1.1	i	i	i	i
N#CCCN(Cc1cccnc1)C(=S)NC(=O)C1CC1	i	-0.35	i	i	i	i
CC(C)(C)NC(=S)NC(C)(C)C	i	0.01	i	i	i	i
O=C(Cn1c(CCCO)nc2ccccc21)Nc1ccccc1-c1ccccc1	i	-0.65	i	i	i	i
On1nnc2ccccc21	i	2	i	i	i	i
CCCCC(=O)NNC(=S)NC(=O)c1ccc(C)cc1	i	-1.8	i	240*	i	i
SMILES	TRPC4 potent	Kir21 block	TRPC6 activator	TRPC4 act	TRPC6 inh	TRPC4 block
COc1ccc2cc(S(=O)(=O)NCc3cccnc3)ccc2c1	i	-0.22	i	i	i	i
c1ccc(Nc2nc(NCc3ccco3)c3ccccc3n2)cc1	i	-17*	i	i	i	i
COc1ccc(C(C)NCCC(c2ccc(OC(C)C)cc2)c2ccccc2OC)cc1 (stereo unspecified)	i	-6.6*	i	i	i	i
CCc1nc(C)cn1S(=O)(=O)c1ccc(Cl)c(Cl)c1Cl	i	-2.5	i	i	i	i
CCOc1ccc(N(C)S(=O)(=O)c2ccc3[nH]cc(C(=O)NCC4CCCO4)c(=O)c3c2)cc1 (stereo unspecified)	i	2.7	i	i	i	i
OC(CNCCc1ccc(Cl)cc1)COc1cc(Cl)ccc1Cl (stereo unspecified)	i	-14*	i	i	i	i
CC(C)[C@H](NC(=O)CCCn1nnc2ccccc2c1=O)C(=O)O	i	1.8	i	i	i	i
O=C1c2ccccc2C(=O)c2c1cccc2N1CCCC1	i	1.5	i	i	i	i
COc1ccc(OC)c(Cc2nnc(CCC(=O)NC3CCCCC3)o2)c1	i	0.43	i	i	i	i
CC1(C)CC(=O)C2=C(C1)N(c1ccc(F)cc1)C(=O)CC2c1ccsc1 (stereo unspecified)	i	-0.18	i	i	i	i
CC(NC(=O)/C(C#N)=C/c1ccc(Cl)c([N+](=O)[O-])c1)c1ccccc1 (stereo unspecified)	i	-5.5*	i	i	i	i
CCOC(=O)c1oc2ccccc2c1NC(=O)CN1CCN(C)CC1	i	-0.57	i	i	i	i
c1ccc(Cc2nc3ccccc3n2Cc2ccccc2)cc1	i	-7.2*	i	i	i	i
OCCNCCSc1ccc(Cl)cc1	i	0.11	i	104*	i	i
COc1ccccc1N1CCN(C2CCCN(S(=O)(=O)c3ccccc3)C2)CC1 (stereo unspecified)	i	0.67	i	i	i	-6*
CC1CC(=O)c2c(cc3c(-c4c(O)cc(O)c5c(O)c6c(cc45)OC(C)CC6=O)c(O)cc(O)c3c2O)O1 (stereo unspecified)	i	-2.2	43*	i	i	i
COc1ccc(C(CNC(=O)c2cccc(NS(=O)(=O)c3ccccc3)c2)N(C)C)cc1 (stereo unspecified)	i	-0.05	i	53*	i	-6*
